Laboratory results: paper PMC3397176 (Journal of Medicinal Chemistry, 2012)
Several values for one entry are separate records, joined by “and”; a condition that tells them apart may be missing. Equal values may be shown once. Blank lines part the entries; values can stand above or below the compound they belong to.

What was measured:
Bcl-xL = Bcl-xL (Homo sapiens, UniProt Q07817); assay: FP-based competitive binding assay, Bcl-xL; conditions: Bcl-2 and Bcl-xL
Aqueous solubility = assay type: physicochemical
Bcl-2 = Bcl-2 (Homo sapiens, UniProt P10415); assay: FP-based competitive binding assay, Bcl-2
Sequence of Bcl-2 (P10415 whole entry): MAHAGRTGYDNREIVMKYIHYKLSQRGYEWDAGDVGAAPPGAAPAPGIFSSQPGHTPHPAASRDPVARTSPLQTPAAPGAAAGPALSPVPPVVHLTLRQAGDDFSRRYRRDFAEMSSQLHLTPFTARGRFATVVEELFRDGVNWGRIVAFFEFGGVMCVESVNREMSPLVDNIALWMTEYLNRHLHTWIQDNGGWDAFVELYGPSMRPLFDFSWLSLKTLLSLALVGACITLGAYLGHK

[1] = tested on: H146 small-cell lung cancer cell line; assay: Cell growth assay; assay type: cell-based, Human; conditions: H146 and H1417
H146 cancer cell line = assay: Cell death assay; assay type: cell-based, Human; conditions: H146, 24 h, trypan blue
Procedure, shortened: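 Human small cell lung cancer H146 cells from ATCC, grown in RPMI-1640 with 10% FBS, exposed to test compound for 24 h. Cells then collected and stained with trypan blue. Blue-stained or morphologically unhealthy cells were scored as dead, with at least 100 cells counted per sample.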

[2] = tested on: cleavage of PARP and caspase-3 in the H146 cell line; assay: Western blotting of PARP and caspase-3 cleavage, H146; assay type: cell-based, Human; conditions: H146, 24 h, as low as
Procedure, shortened: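 H146 cells (RPMI-1640, 10% FBS) treated with test compound for 24 h, then lysed on ice for 20 min in RIPA buffer (PBS, 1% NP40, 0.5% Na-deoxycholate, 0.1% SDS) with […] and protease inhibitors. Cleared lysates were protein-quantified, run on 4–20% SDS-PAGE and transferred to PVDF. Blots were blocked in 5% milk and probed with rabbit anti-PARP, anti-caspase-3 and anti-GAPDH, then HRP secondary and chemiluminescence.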

Sequence of Bcl-xL (Q07817 whole entry): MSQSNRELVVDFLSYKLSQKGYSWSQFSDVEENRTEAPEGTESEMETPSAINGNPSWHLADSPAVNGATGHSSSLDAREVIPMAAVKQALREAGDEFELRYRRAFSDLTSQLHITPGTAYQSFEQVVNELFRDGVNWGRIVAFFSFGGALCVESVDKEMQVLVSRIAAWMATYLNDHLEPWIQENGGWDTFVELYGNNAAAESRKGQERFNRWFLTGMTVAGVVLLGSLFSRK

Structure (SMILES): CN(C)CCC(CSc1ccccc1)Nc1ccc(S(=O)(=O)NC(=O)c2ccc(N3CCN(c4cccc(-c5c(-c6ccc(Cl)cc6)cn(CC[C@H](O)CO)c5C(=O)NCCCN5CCN(C)CC5)c4)CC3)cc2)cc1[N+](=O)[O-] (stereo in doubt) [Compound 6, 4-(4-Chlorophenyl)-1-((S)-3,4-dihydroxybutyl)-3-(3-(4-(4-(((4-(((S)-4-(dimethylamino)-1-(phenylthio)butan-2-yl)amino)-3-nitrophenyl)sulfonyl)carbamoyl)phenyl)piperazin-1-yl)phenyl)-N-(3-(4-methylpiperazin-1-yl)propyl)-1H-pyrrole-2-carboxamide]
times more potent than either 4 or 5 in binding (Bcl-xL): > 10,000

Structure (SMILES): CN1CCN(CCCNC(=O)c2c(-c3ccccc3)c(-c3ccc(Cl)cc3)cn2CC[C@H](O)CO)CC1 [Compound 4, (S)-4-(4-chlorophenyl)-1-(3,4-dihydroxybutyl)-N-(3-(4-methylpiperazin-1-yl)propyl)-3-phenyl-1H-pyrrole-2-carboxamide]
aqueous solubility (Aqueous solubility): excellent aqueous solubility

Structure (SMILES): CN(C)CC[C@H](CSc1ccccc1)Nc1ccc(S(=O)(=O)Nc2ccc(NCCNc3cccc(-c4c(-c5ccc(Cl)cc5)cn(CC[C@H](O)CO)c4C(=O)NCCCN4CCN(C)CC4)c3)cc2)cc1[N+](=O)[O-] [Compound 11, 4-(4-Chlorophenyl)-1-((S)-3,4-dihydroxybutyl)-3-(3-((2-((4-(4-(((R)-4-(dimethylamino)-1-(phenylthio)butan-2-yl)amino)-3-nitrophenylsulfonamido)phenyl)amino)ethyl)amino)phenyl)-N-(3-(4-methylpiperazin-1-yl)propyl)-1H-pyrrole-2-carboxamide]
times less potent than 7 in binding (Bcl-2; Bcl-2/Bcl-xL, protein not specified): at least 10

Structure (SMILES): CN(C)CC[C@H](CSc1ccccc1)Nc1ccc(S(=O)(=O)Nc2ccc(N3CCN(c4cccc(-c5c(-c6ccc(Cl)cc6)cn(C)c5C(=O)NCCCN5CCN(C)CC5)c4)CC3)cc2)cc1[N+](=O)[O-] [Compound 16, (R)-4-(4-Chlorophenyl)-3-(3-(4-(4-(4-((4-(dimethylamino)-1-(phenylthio)butan-2-yl)amino)-3-nitrophenylsulfonamido)phenyl)piperazin-1-yl)phenyl)-1-methyl-N-(3-(4-methylpiperazin-1-yl)propyl)-1H-pyrrole-2-carboxamide]
times more potent than 7 in cell growth inhibition [1]: 3–5

Structure (SMILES): CN(C)CC[C@H](CSc1ccccc1)Nc1ccc(S(=O)(=O)Nc2ccc(N3CCN(c4cccc(-c5c(-c6ccc(Cl)cc6)cn(C)c5C(=O)O)c4)CC3)cc2)cc1[N+](=O)[O-] [Compound 20, (R)-4-(4-Chlorophenyl)-3-(3-(4-(4-(4-((4-(dimethylamino)-1-(phenylthio)butan-2-yl)amino)-3-nitrophenylsulfonamido)phenyl)piperazin-1-yl)phenyl)-1-methyl-1H-pyrrole-2-carboxylic acid]
cell death induction (H146 cancer cell line): effectively induce cell death in a dose-dependent manner

Structure (SMILES): CCc1c(-c2ccc(Cl)cc2)c(-c2cccc(N3CCN(c4ccc(NS(=O)(=O)c5ccc(N[C@H](CCN(C)C)CSc6ccccc6)c([N+](=O)[O-])c5)cc4)CC3)c2)c(C(=O)O)n1C [Compound 21, (R)-4-(4-Chlorophenyl)-3-(3-(4-(4-(4-((4-(dimethylamino)-1-(phenylthio)butan-2-yl)amino)-3-nitrophenylsulfonamido)phenyl)piperazin-1-yl)phenyl)-5-ethyl-1-methyl-1H-pyrrole-2-carboxylic acid]
concentration inducing cleavage of PARP and caspase-3 [2]: 100 nM
cell death induction (H146 cancer cell line): effectively induce cell death in a dose-dependent manner
concentration inducing substantial/robust cell death (H146 cancer cell line): 30 to 100 nM and 30 nM

Continued, in another order:

times less potent than 7 in binding to Bcl-2 (Bcl-2): > 10
Structure (SMILES): CN(C)CC[C@H](CSc1ccccc1)Nc1ccc(S(=O)(=O)Nc2ccc(N3CCN(c4ccc(-c5c(-c6ccc(Cl)cc6)cn(CC[C@H](O)CO)c5C(=O)NCCCN5CCN(C)CC5)cc4)CC3)cc2)cc1[N+](=O)[O-] [Compound 12, 4-(4-Chlorophenyl)-1-((S)-3,4-dihydroxybutyl)-3-(4-(4-(4-(4-(((R)-4-(dimethylamino)-1-(phenylthio)butan-2-yl)amino)-3-nitrophenylsulfonamido)phenyl)piperazin-1-yl)phenyl)-N-(3-(4-methylpiperazin-1-yl)propyl)-1H-pyrrole-2-carboxamide]

affinity times weaker than that of 1 (Bcl-2; Bcl-2 and Bcl-xL): > 10
Structure (SMILES): CN(C)CC[C@H](CSc1ccccc1)Nc1ccc(S(=O)(=O)Nc2ccc(N3CCN(Cc4ccccc4-c4ccc(Cl)cc4)CC3)cc2)cc1[N+](=O)[O-] [Compound 13, (R)-N-(4-(4-((4'-Chloro-[1,1'-biphenyl]-2-yl)methyl)piperazin-1-yl)phenyl)-4-((4-(dimethylamino)-1-(phenylthio)butan-2-yl)amino)-3-nitrobenzenesulfonamide]

times less potent than 17 in binding to Bcl-2 (Bcl-2): 10
Structure (SMILES): CCOC(=O)c1c(-c2cccc(N3CCN(c4ccc(NS(=O)(=O)c5ccc(N[C@H](CCN(C)C)CSc6ccccc6)c([N+](=O)[O-])c5)cc4)CC3)c2)c(-c2ccc(Cl)cc2)cn1C [Compound 19, (R)-Ethyl 4-(4-chlorophenyl)-3-(3-(4-(4-(4-((4-(dimethylamino)-1-(phenylthio)butan-2-yl)-amino)-3-nitrophenylsulfonamido)phenyl)piperazin-1-yl)phenyl)-1-methyl-1H-pyrrole-2-carboxylate]
times less potent than 17 in cell growth inhibition [1]: 10
